The values that follow come from ChEMBL document CHEMBL3826885, “Similarities and differences in affinity and binding modes of tricyclic pyrimido- and pyrazinoxanthines at human and rat adenosine receptors” (Bioorg Med Chem, 2016).

pKi: −log10 of the molar value.

The target in test [1] is Adenosine receptor A2a (Rattus norvegicus, UniProt P30543). Nature of the test: Displacement of [3H]MSX2 from adenosine receptor A2a in rat brain striatal membranes. The class given is cell membranes, Membrane. In a few lines: (§1)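 Native rat receptors: A1 in brain cortical membranes with [3H]CCPA, A2A in brain striatal membranes, from frozen unstripped rat brains. Compounds were first screened at a single high concentration in three independent experiments. Active compounds then had full inhibition curves over at least 3 orders of magnitude of concentration.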
A general note: In a radioligand displacement assay an active substance lowers the binding of a labelled ligand.

In test [2] the target is T1, Adenosine receptor A1 (Rattus norvegicus) (UniProt P25099).
T1 sequence (whole entry): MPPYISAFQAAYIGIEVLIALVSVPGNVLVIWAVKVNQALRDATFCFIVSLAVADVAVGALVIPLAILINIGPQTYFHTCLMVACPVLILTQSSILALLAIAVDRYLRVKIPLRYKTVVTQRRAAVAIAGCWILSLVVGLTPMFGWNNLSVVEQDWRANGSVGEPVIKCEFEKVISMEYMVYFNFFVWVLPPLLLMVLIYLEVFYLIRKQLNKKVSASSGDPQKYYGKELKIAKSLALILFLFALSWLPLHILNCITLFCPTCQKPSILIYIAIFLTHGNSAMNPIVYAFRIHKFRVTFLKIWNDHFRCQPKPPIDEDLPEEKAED
Description: Displacement of [3H]CCPA from adenosine receptor A1 in rat brain cortical membranes at 1 uM. The class given is cell membranes. The procedure, abridged:
as §1

The target in test [3] is T2, Adenosine receptor A3 (Homo sapiens, UniProt P0DMS8).
T2 sequence (P0DMS8 whole entry): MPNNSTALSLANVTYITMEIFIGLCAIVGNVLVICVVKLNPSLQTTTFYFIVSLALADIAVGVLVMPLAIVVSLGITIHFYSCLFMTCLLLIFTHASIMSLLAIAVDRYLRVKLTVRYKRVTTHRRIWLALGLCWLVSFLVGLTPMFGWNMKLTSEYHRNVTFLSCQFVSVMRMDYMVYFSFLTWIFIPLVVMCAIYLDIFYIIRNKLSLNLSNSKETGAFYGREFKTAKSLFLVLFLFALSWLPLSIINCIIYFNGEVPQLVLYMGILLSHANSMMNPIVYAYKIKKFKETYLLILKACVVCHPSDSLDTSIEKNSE
Nature of the test: Displacement of [3H]PSB-11 from recombinant human adenosine receptor A3 expressed in CHO cell membranes.

Test [4] has as its target T3, Adenosine receptor A1 (Rattus norvegicus, UniProt P25099).
T3 sequence (P25099 whole entry): T1 sequence (whole entry)
Description: Displacement of [3H]CCPA from adenosine receptor A1 in rat brain cortical membranes. The class given is cell membranes. The procedure, abridged: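 Native rat receptors: A1 in brain cortical membranes with [3H]CCPA, A2A in brain striatal membranes, from frozen unstripped rat brains. Compounds were first screened at a single high concentration in three independent experiments.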

For test [5], the target named is T4, Adenosine receptor A1 (Homo sapiens) (UniProt P30542).
T4 sequence (whole entry): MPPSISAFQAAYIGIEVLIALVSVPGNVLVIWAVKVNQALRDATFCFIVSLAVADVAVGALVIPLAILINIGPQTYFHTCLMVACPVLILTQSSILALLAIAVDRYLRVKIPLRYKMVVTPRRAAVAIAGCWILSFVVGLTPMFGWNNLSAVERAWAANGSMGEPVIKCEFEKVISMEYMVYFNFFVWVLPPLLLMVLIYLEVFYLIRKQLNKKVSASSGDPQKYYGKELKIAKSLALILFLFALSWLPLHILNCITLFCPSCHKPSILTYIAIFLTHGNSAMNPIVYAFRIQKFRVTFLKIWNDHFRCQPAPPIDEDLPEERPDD
Description: Displacement of [3H]CCPA from recombinant human adenosine receptor A1 expressed in CHO cell membranes at 1 uM. In a few lines:
(§2)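 Membranes came from CHO cells expressing recombinant receptors (human A1, A2A, A2B, A3; rat A2B, A3). Radioligands were [3H]CCPA for A1 and [3H]PSB-11 or [3H]NECA for A3. A single high concentration was screened first, in three experiments for A1/A2A and two for A2B/A3. Full inhibition curves spanning at least 3 log units were run for potent compounds.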

Test [6] deals with T5, Adenosine receptor A1 (Homo sapiens, UniProt P30542).
T5 sequence (P30542 whole entry): T4 sequence (whole entry)
Nature of the test: Displacement of [3H]CCPA from recombinant human adenosine receptor A1 expressed in CHO cell membranes. In a few lines:
as §2

Test [7] deals with T6, Adenosine receptor A2a (Homo sapiens, UniProt P29274). Description: Displacement of [3H]MSX2 from recombinant human adenosine receptor A2a expressed in CHO cell membranes. In a few lines:
as §2

Test [8] concerns the target T7, Adenosine receptor A2b (Rattus norvegicus) (UniProt P29276).
T7 sequence (whole entry): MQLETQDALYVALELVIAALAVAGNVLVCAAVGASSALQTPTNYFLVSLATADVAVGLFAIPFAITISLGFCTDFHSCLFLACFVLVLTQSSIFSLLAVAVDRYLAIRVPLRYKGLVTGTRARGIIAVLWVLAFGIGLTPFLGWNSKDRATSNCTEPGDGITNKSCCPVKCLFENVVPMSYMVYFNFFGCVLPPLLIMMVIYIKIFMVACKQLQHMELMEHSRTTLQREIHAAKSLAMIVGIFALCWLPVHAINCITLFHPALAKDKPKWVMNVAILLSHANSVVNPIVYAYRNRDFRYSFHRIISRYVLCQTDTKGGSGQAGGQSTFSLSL
Nature of the test: Displacement of [3H]PSB-603 from recombinant rat adenosine receptor A2b expressed in CHO cell membranes at 1 uM. In a few lines: as §2

In test [9] the target is T8, Adenosine receptor A3 (Homo sapiens) (UniProt P0DMS8).
T8 sequence (whole entry): T2 sequence (P0DMS8 whole entry)
Description: Displacement of [3H]PSB11 from recombinant human adenosine receptor A3 expressed in CHO cell membranes at 1 uM. In a few lines: as §2

Test [10] has as its target T9, Adenosine receptor A2b (Homo sapiens) (UniProt P29275).
T9 sequence (whole entry): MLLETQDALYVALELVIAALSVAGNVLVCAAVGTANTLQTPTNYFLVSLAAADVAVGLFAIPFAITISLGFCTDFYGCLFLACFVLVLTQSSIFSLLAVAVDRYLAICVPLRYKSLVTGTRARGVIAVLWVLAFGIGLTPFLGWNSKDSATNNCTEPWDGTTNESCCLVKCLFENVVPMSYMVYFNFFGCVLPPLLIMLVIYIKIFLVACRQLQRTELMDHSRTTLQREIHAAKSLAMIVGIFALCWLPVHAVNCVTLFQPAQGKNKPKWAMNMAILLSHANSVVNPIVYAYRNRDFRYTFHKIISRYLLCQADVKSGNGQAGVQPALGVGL
Nature of the test: Displacement of [3H]PSB-603 from recombinant human adenosine receptor A2b expressed in CHO cell membranes at 1 uM. The procedure, abridged:
as §2

Test [11] has as its target T10, Adenosine receptor A2b (Homo sapiens, UniProt P29275).
T10 sequence (P29275 whole entry): T9 sequence (whole entry)
Description: Displacement of [3H]PSB-603 from recombinant human adenosine receptor A2b expressed in CHO cell membranes. The procedure, abridged: (§3)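 Membranes came from CHO cells expressing recombinant receptors (human A1, A2A, A2B, A3; rat A2B, A3). Radioligands were [3H]CCPA for A1 and [3H]PSB-11 or [3H]NECA for A3. A single high concentration was screened first, in three experiments for A1/A2A and two for A2B/A3.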

For test [12], the target named is T6, Adenosine receptor A2a. Description: Displacement of [3H]MSX2 from recombinant human adenosine receptor A2a expressed in CHO cell membranes at 1 uM. In a few lines: as §2
The target in test [13] is T11, Adenosine receptor A3 (Rattus norvegicus, UniProt P28647).
T11 sequence (P28647 whole entry): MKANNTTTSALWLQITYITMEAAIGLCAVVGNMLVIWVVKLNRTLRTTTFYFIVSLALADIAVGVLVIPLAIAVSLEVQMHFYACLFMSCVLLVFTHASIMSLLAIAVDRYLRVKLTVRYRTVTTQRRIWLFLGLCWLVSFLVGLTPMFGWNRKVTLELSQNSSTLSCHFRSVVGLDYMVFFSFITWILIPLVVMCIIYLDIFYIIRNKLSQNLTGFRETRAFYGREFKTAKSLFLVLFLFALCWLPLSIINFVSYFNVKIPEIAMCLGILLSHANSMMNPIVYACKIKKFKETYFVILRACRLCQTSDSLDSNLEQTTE
Description: Displacement of [3H]NECA from recombinant rat adenosine receptor A3 expressed in CHO cell membranes. In a few lines: as §3

Test [14] addresses Adenosine receptor A2a (Rattus norvegicus) (UniProt P30543). Description: Displacement of [3H]MSX2 from Adenosine receptor A2a in rat brain striatal membranes at 1 uM. The class given is cell membranes. The conditions noted are these: Membrane. In a few lines:
as §1

Test [15] concerns the target T12, Adenosine receptor A3 (Rattus norvegicus) (UniProt P28647).
T12 sequence (whole entry): T11 sequence (P28647 whole entry)
Nature of the test: Displacement of [3H]NECA from recombinant rat adenosine receptor A3 expressed in CHO cell membranes at 1 uM. The procedure, abridged: as §2

Test [16] deals with T13, Adenosine receptor A2b (Rattus norvegicus, UniProt P29276).
T13 sequence (P29276 whole entry): T7 sequence (whole entry)
Nature of the test: Displacement of [3H]PSB-603 from recombinant rat adenosine receptor A2b expressed in CHO cell membranes. The procedure, abridged:
as §3

Adenosine receptor A2a (Rattus norvegicus), sequence (P30543 whole entry): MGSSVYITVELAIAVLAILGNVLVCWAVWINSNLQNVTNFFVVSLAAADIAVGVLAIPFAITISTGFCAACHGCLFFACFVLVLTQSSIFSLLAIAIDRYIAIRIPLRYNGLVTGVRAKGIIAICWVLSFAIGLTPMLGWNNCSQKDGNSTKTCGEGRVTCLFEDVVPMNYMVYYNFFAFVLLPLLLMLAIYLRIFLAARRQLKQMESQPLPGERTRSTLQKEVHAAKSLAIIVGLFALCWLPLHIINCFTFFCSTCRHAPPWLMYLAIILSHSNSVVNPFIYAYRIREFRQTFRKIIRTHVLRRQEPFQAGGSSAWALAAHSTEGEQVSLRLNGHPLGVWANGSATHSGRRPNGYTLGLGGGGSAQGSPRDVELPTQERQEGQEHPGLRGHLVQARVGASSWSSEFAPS
Adenosine receptor A2a (Rattus norvegicus, UniProt P30543), sequence (P30543 whole entry): as above
T6 sequence (P29274 whole entry): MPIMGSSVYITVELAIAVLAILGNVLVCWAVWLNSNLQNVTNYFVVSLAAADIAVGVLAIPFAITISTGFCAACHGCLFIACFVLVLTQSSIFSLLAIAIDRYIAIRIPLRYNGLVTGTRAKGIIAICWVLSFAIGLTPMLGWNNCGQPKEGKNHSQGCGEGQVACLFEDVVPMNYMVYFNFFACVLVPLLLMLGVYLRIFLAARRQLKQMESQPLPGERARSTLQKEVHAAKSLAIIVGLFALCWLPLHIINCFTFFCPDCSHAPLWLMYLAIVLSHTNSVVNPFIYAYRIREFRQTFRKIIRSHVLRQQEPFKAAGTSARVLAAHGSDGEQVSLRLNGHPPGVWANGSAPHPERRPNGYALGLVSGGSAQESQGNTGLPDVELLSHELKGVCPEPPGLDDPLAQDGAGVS

For the compound `CCCCn1c(=O)c2c(nc3n2CCCN3c2ccc(OCCN(CC)CC)cc2)n(CCCC)c1=O`, the pKi is 5.84 in test [1]; less than 6.00 in test [3]; 6.86 in test [4]; 5.92 in test [6]; 6.00 in [7]; less than 6.00 in [11]. Also, the pKi in test [13] and in [16] was less than 6.00 each time. The inhibition in test [2] amounted to 55%; in [5], 30%; in test [8] it was 6%; in [9], 44%; in test [10], 6%; in test [12], 54%. The inhibition was found to be 49% in [14] and 16% in test [15].
On to `CCn1c(=O)c2c(nc3n2CCCN3CCc2ccc(O)cc2)n(CC)c1=O`, for which the negative-log Ki (pKi) in [1] was 6.57; in test [6], 5.69; in test [7], 5.66; in test [11], less than 6.30. Moreover, the inhibition is 14% in [2]; 20% in test [5]; 14% in [8]; 42% in [10]; 30% in [12]; 80% in test [14]. Further, the inhibition in test [15] is 19%.
Turning to `CCCCn1c(=O)c2c(nc3n2CCCN3c2ccc(OCCN3CCOCC3)cc2)n(CCCC)c1=O`, the pKi in [1] is less than 6.00; in test [3], less than 6.00; in [4], 6.57; in test [11], less than 6.00. Further, the inhibition is 35% in [2], 38% in test [9], 27% in [10] and 31% in test [14].
For the compound `CCCCn1c(=O)c2c(nc3n2CCCN3c2ccc(OCCN3CCCCC3)cc2)n(CCCC)c1=O`, the pKi in test [1] is 5.83; in test [4], 6.90; in test [6] it was 6.15; in [7], 6.04; in [11] it was less than 6.00; in test [13] it was less than 6.00. Also, in test [16], the pKi is less than 6.00. The inhibition stood at 65% in test [2]; 42% in test [5]; 9% in test [8]; 48% in [9]; 41% in test [10]; 53% in test [12]. The inhibition was found to be 49% in test [14] and 20% in test [15].
As for `CCCCn1c(=O)c2c(nc3n2CCCN3c2ccc(OCCN3CCCC3)cc2)n(CCCC)c1=O`, the pKi in [1] was 6.00; in test [4], 7.14; in [6] it was 6.18; in test [7] it was 6.18; in test [11], less than 6.00; in test [13], less than 6.00. In test [16], the pKi is less than 6.00. The inhibition in test [2] was found to be 69%; in [5], 41%; in test [8] it was 15%; in test [9], 48%; in [10] it was 34%; in test [12], 68%. In addition, the inhibition in test [14] was 49%; in [15], 20%.

The pKi is the negative decadic logarithm of the Ki, by convention in mol/L. In general, inhibition refers to the change of the read-out against control, counted positive when it falls.
